Data from ChEMBL document CHEMBL1123394, “Systematic synthesis and biological evaluation of alpha- and beta-D-xylofuranosyl nucleosides of the five naturally occurring bases in nucleic acids and related analogues” (J Med Chem, 1986).

Tested on: Vero
Assay: Concentration required for microscopically detectable alteration of the normal cell morphology in Vero B cells.
Format: functional
Details: Chlorocebus sabaeus
Outline: (§1)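 Host-cell morphology inspected microscopically for detectable alteration, with compounds in growth medium at up to 200 or 400 μg/mL.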

Q: With `Nc1nc(S)c2ncn(C3O[C@H](CO)[C@H](O)[C@H]3O)c2n1` (some centres undefined) as the compound, how does the MCC read?
A: Its MCC is ≥ 200 µg/mL.

Tested on: Vero
Assay: Antiviral activity was measured against Parainfluenza virus-3 in african green monkey kidney (Vero B) cells.
Format: functional
Details: Chlorocebus sabaeus
Outline: (§2)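 Inhibition of virus-induced cytopathogenicity scored in cell culture monolayers. Test compounds dissolved in growth medium at 100, 10, or 1 μg/mL or less.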

Q: With `Nc1nc(S)c2ncn(C3O[C@H](CO)[C@H](O)[C@H]3O)c2n1` (some centres undefined) as the compound, how does the MCC read?
A: The MCC was > 200 µg/mL.

Tested on: WI-38
Assay: Concentration required for microscopically detectable alteration of the normal cell morphology in Wi-38 cells.
Format: functional
Details: Homo sapiens
Outline: as §1

Q: With `Nc1nc(S)c2ncn(C3O[C@H](CO)[C@H](O)[C@H]3O)c2n1` (some centres undefined) as the compound, how does the MCC read?
A: Its MCC is ≥ 400 µg/mL.

Tested on: WI-38
Assay: Antiviral activity was measured against Rhino virus-9 in human diploid (WI-38) cells.
Format: functional
Details: not given
Outline: as §2

Q: With `Nc1nc(S)c2ncn(C3O[C@H](CO)[C@H](O)[C@H]3O)c2n1` (some centres undefined) as the compound, how does the MCC read?
A: The MCC was > 200 µg/mL.

Tested on: not listed separately
Assay: Antiviral activity was measured against Herpes simplex virus (HSV-1 KOS) in rabbit kidney cells.
Format: functional
Details: Oryctolagus cuniculus
Outline: (§3)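 Inhibition of virus-induced cytopathogenicity in cell culture. Compounds were dissolved in growth medium at 100, 10 or 1 μg/mL or less.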

Q: For `Nc1nc(S)c2ncn(C3O[C@H](CO)[C@H](O)[C@H]3O)c2n1` (some centres undefined), which MCC is on record?
A: The MCC was > 400 µg/mL.

Tested on: Vero
Assay: Antiviral activity was measured against Reo virus-1 in african green monkey kidney (Vero B) cells.
Format: functional
Details: Chlorocebus sabaeus
Outline: as §2

Q: For `Nc1nc(S)c2ncn(C3O[C@H](CO)[C@H](O)[C@H]3O)c2n1` (some centres undefined), which MCC is on record?
A: The MCC was > 200 µg/mL.

Tested on: not listed separately
Assay: Antiviral activity was measured against Herpes simplex virus (HSV-2 G) in rabbit kidney cells.
Format: functional
Details: Oryctolagus cuniculus
Outline: as §2

Q: For `Nc1nc(S)c2ncn(C3O[C@H](CO)[C@H](O)[C@H]3O)c2n1` (some centres undefined), which MCC is on record?
A: Its MCC is > 400 µg/mL.

Tested on: not listed separately
Assay: Concentration required for microscopically detectable alteration of the normal cell morphology in PRK cells.
Format: functional
Details: Oryctolagus cuniculus
Outline: as §1

Q: Which MCC does the source give for `Nc1nc(S)c2ncn(C3O[C@H](CO)[C@H](O)[C@H]3O)c2n1` (some centres undefined) here?
A: Its MCC is > 400 µg/mL.

Tested on: WI-38
Assay: Antiviral activity was measured against Rhino virus-1A in human diploid (WI-38) cells.
Format: functional
Details: not given
Outline: as §2

Q: For `Nc1nc(S)c2ncn(C3O[C@H](CO)[C@H](O)[C@H]3O)c2n1` (some centres undefined), which MCC is on record?
A: The MCC was > 200 µg/mL.

Tested on: Vero
Assay: Antiviral activity was measured against forest virus in african green monkey kidney (Vero B) cells.
Format: functional
Details: Chlorocebus sabaeus
Outline: as §2

Q: For `Nc1nc(S)c2ncn(C3O[C@H](CO)[C@H](O)[C@H]3O)c2n1` (some centres undefined), which MCC is on record?
A: Its MCC is > 200 µg/mL.

Tested on: HeLa
Assay: Concentration required for microscopically detectable alteration of the normal cell morphology in HeLa cells.
Format: functional
Details: Homo sapiens
Outline: as §1

Q: With `Nc1nc(S)c2ncn(C3O[C@H](CO)[C@H](O)[C@H]3O)c2n1` (some centres undefined) as the compound, how does the MCC read?
A: Its MCC is ≥ 200 µg/mL.

Tested on: Vero
Assay: Antiviral activity was measured against Sindbis virus in african green monkey kidney (Vero B) cells.
Format: functional
Details: Chlorocebus sabaeus
Outline: as §2

Q: Which MCC does the source give for `Nc1nc(S)c2ncn(C3O[C@H](CO)[C@H](O)[C@H]3O)c2n1` (some centres undefined) here?
A: Its MCC is > 200 µg/mL.

Tested on: Vero
Assay: Antiviral activity was measured against Coxsackie virus B4 in african green monkey kidney (Vero B) cells.
Format: functional
Details: Chlorocebus sabaeus
Outline: as §2

Q: With `Nc1nc(S)c2ncn(C3O[C@H](CO)[C@H](O)[C@H]3O)c2n1` (some centres undefined) as the compound, how does the MCC read?
A: Its MCC is > 200 µg/mL.

Tested on: HeLa
Assay: Antiviral activity was measured against Coxsackie virus B4 in HeLa cells.
Format: functional
Details: Homo sapiens
Outline: as §3

Q: Which MCC does the source give for `Nc1nc(S)c2ncn(C3O[C@H](CO)[C@H](O)[C@H]3O)c2n1` (some centres undefined) here?
A: The MCC was > 200 µg/mL.
